Data on 2 compounds can be found in ChEMBL document CHEMBL2163332 (J Med Chem, 2012).

Calls of active or inactive are those of the source. The rule behind the calls is not given here.

The target of data set [1] is T1, Mu-type opioid receptor (Homo sapiens, UniProt P35372). In words: Agonist activity at human FLAG-tagged mu opioid receptor expressed in HEK293 cells assessed as induction of ERK1/2 phosphorylation at 10 nM after 10 mins by Western blot analysis. It is filed as functional, cell-based. In outline:
(§1)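 Stable HEK293 line with FLAG-tagged MOR, in 12-well plates and serum-starved 16 h, then exposed to peptide at various concentrations for 10 min at 37 °C. Lysis in RIPA with 10 μM PMSF and phosphatase inhibitors. 20 μg protein run on 10% SDS-PAGE, blotted to PVDF and probed for phospho-ERK1/2 (Thr202/Tyr204) and total ERK1/2 (1:1000), ECL detection; at least three independent experiments.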

For data set [2], the target named is Delta-type opioid receptor (Homo sapiens, UniProt P41143). The data set is described as follows: Displacement of [3H]DPDPE from Myc-tagged delta opioid receptor expressed in HEK293 cells after 60 mins by liquid scintillation counter. The data set is classed as cell-based.
Chain of Delta-type opioid receptor (Homo sapiens, UniProt P41143) (P41143 whole entry): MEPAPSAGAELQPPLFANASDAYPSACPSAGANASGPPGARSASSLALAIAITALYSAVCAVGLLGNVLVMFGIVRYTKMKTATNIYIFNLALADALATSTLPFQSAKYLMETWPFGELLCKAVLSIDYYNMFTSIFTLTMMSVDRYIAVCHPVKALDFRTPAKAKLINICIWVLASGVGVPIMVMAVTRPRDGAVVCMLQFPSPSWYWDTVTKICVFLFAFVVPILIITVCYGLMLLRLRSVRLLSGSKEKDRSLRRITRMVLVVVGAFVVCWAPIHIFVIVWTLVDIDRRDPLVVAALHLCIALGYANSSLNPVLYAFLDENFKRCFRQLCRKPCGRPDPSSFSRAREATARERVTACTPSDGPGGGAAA
The target in data set [3] is Delta-type opioid receptor (Mus musculus) (UniProt P32300). The data set is described as follows: Agonist activity at delta opioid receptor in Kunming mouse vas deferens assessed as inhibition of electrically-stimulated muscle contraction in presence of delta opioid receptor antagonist naltrindole. It is filed as functional, tissue-based.
Chain of Delta-type opioid receptor (Mus musculus) (P32300 whole entry): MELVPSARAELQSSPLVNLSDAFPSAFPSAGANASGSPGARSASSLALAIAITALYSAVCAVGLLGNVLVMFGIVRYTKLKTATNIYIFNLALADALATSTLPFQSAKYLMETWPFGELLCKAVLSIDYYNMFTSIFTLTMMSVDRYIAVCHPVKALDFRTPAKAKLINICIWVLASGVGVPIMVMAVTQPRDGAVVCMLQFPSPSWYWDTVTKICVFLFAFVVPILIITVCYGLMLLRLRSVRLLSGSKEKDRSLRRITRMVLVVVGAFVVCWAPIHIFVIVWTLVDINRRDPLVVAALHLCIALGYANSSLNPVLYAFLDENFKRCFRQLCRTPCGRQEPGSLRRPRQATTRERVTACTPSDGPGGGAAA
For data set [4], the target named is T1, Mu-type opioid receptor. In words: Agonist activity at mu opioid receptor expressed in HEK293 cells assessed as inhibition of forskolin-induced cAMP accumulation after 30 mins by liquid scintillation counter relative to control. It is filed as functional, cell-based. In outline: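 MOR-expressing HEK293 cells seeded at 80% confluence the day before, washed with serum-free medium, preincubated 10 min at 37 °C with 1 mM IBMX, then peptide (5 × 10−11 to 5 × 10−5 M) with 50 μM forskolin added for 30 min at 37 °C. Lysis in 0.2 N HCl, neutralisation, cAMP measured by competition with [3H]cAMP for PKA (≥2 h, 4 °C) and charcoal separation; scintillation counting.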

The target in data set [5] is Mu-type opioid receptor (Cavia porcellus, UniProt P97266). The data set is described as follows: Agonist activity at mu opioid receptor in guinea pig ileum assessed as inhibition of electrically-stimulated muscle contraction. The data set is classed as functional, tissue-based.
Chain of Mu-type opioid receptor (Cavia porcellus, UniProt P97266) (P97266 whole entry): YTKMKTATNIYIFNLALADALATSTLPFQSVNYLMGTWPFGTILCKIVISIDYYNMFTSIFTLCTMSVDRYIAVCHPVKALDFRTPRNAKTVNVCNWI
Data set [6] deals with T1, Mu-type opioid receptor. The data set is described as follows: Displacement of [3H]DAMGO from FLAG-tagged mu opioid receptor expressed in HEK293 cells after 60 mins by liquid scintillation counter. The data set is classed as cell-based.
Data set [7] can be described thus: Half life in mouse brain homogenates. It is filed as ADME, tissue-based. Conditions: brain homogenate. In outline:
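Peptide incubated at 37 °C in twice-washed 15% mouse brain membrane homogenate, final protein 2.1 mg/mL in 50 mM Tris, pH 7.4. Aliquots centrifuged 13000g, 15 min, 4 °C, filtered 0.22 μm and analysed by C18 RP-HPLC (acetonitrile/water, 0.05% TFA). Half-life from pseudo-first-order disappearance kinetics; at least three experiments.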

Data set [8] has as its system Mus musculus. In words: Antinociceptive activity in naloxone treated Kunming mouse assessed as inhibition of heat-induced tail flick at 20 nmol/kg, icv after 10 mins post naloxone treatment. It is filed as functional, organism-based. In outline: (§2)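 Male Kunming mice (18−22 g), peptide or saline given icv; tail immersed in 50 ± 0.2 °C water and withdrawal latency recorded; only mice with baseline latency about 3−5 s used. Readings at 5, 10, 15, 20, 30, 40, 50 and 60 min post-injection; 10−15 mice per group. Naloxone 2 mg/kg ip 10 min before icv dosing for antagonism. ED50 with 95% confidence limits by graded dose−response.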

The nature of data set [9]: Selectivity ratio of Ki for Myc-tagged delta opioid receptor to Ki for FLAG-tagged mu opioid receptor.
In data set [10] the test system is Mus musculus. In words: Antinociceptive activity in Kunming mouse assessed as inhibition of heat-induced tail flick at 0.67 to 20 nmol/kg, icv. Conditions: TDE = time-dependent effect. The data set is classed as functional, organism-based. In a few lines: as §2
Data set [11] deals with T1, Mu-type opioid receptor. The data set is described as follows: Agonist activity at human FLAG-tagged mu opioid receptor expressed in HEK293 cells assessed as induction of ERK1/2 phosphorylation after 10 mins by Western blot analysis. It is filed as functional, cell-based. In a few lines: as §1
In data set [12] the target is Delta-type opioid receptor (Mus musculus, UniProt P32300). In words: Agonist activity at delta opioid receptor in Kunming mouse vas deferens assessed as inhibition of electrically-stimulated muscle contraction. It is filed as functional, tissue-based.
Chain of Delta-type opioid receptor (Mus musculus, UniProt P32300) (P32300 whole entry): as the sequence (P32300 whole entry) above
For data set [13], the target named is T1, Mu-type opioid receptor. The data set is described as follows: Agonist activity at human FLAG-tagged mu opioid receptor expressed in HEK293 cells assessed as induction of ERK1/2 phosphorylation at 1 pM after 10 mins by Western blot analysis. The data set is classed as functional, cell-based. In a few lines: as §1
Data set [14] relates to Mus musculus. The data set is described as follows: Antinociceptive activity in icv dosed Kunming mouse assessed as inhibition of heat-induced tail flick after 5 to 60 mins. The data set is classed as functional. Conditions: for ED50: central. In outline: as §2
Data set [15] concerns the target T1, Mu-type opioid receptor. The data set is described as follows: Agonist activity at mu opioid receptor expressed in HEK293 cells assessed as inhibition of forskolin-induced cAMP accumulation after 30 mins by liquid scintillation counter. It is filed as functional, cell-based.

T1 sequence (P35372 whole entry): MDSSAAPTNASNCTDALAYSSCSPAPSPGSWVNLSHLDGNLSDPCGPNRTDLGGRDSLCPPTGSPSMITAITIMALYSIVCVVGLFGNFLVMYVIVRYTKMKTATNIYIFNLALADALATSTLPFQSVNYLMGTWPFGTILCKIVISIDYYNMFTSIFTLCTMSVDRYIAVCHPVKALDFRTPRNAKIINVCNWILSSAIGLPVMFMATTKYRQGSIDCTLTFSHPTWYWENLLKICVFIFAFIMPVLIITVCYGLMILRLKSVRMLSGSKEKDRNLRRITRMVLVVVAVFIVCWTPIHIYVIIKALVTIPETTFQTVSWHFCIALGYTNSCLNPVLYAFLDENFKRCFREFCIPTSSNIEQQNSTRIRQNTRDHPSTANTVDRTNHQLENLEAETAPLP

Regarding `C=C(C(N)=O)[C@@H](NC(=O)[C@H](Cc1c[nH]c2ccccc12)NC(=O)[C@@H]1CCCN1C(=O)[C@@H](N)Cc1ccc(O)cc1)c1ccccc1`, the result on Mu-type opioid receptor [1] and on Mu-type opioid receptor [13] was Active. Moreover, the inhibition constant (Ki) in [2] was determined as 56000 nM; on Mu-type opioid receptor [6] it was 0.535 nM. For the same compound, the inhibition entry (in data set [3]; in the data set with Mus musculus [8]) was “inactive” throughout. Also, the maximum response (Emax) at Mu-type opioid receptor [4] amounted to 97.9%. The concentration for half-maximal inhibition (IC50) on Mu-type opioid receptor [5] came out at 6.81 nM; in data set [12], 7.53 nM. The same compound showed a half-life in data set [7] of 1.04 h. The Ratio Ki in data set [9] amounted to 105000. Further, the inhibition entry in the data set with Mus musculus [10] is “tde”; in the data set on Mus musculus [14], “Dose-dependent effect”; at Mu-type opioid receptor [15] it was “Dose-dependent effect”. In addition, at Mu-type opioid receptor [11], the Activity entry was “Dose-dependent effect”. Further, in the data set with Mus musculus [14], the ED50 was 0.00233 µmol/kg. In addition, the EC50 at Mu-type opioid receptor [15] was found to be 0.16 nM.

On to `C=C(C(N)=O)[C@@H](NC(=O)[C@H](Cc1c[nH]c2ccccc12)NC(=O)[C@@H]1CCCN1C(=O)[C@@H](N)Cc1ccc(O)cc1)c1ccco1`, for which the result at Mu-type opioid receptor [1] and at Mu-type opioid receptor [13] was Active. The inhibition constant Ki turned out to be 50000 nM in data set [2] and 0.221 nM on Mu-type opioid receptor [6]. Moreover, the inhibition result (in [3]; in the data set on Mus musculus [8]) was “inactive” throughout. The Emax on Mu-type opioid receptor [4] was found to be 97.1%. The half-inhibitory concentration (IC50) at Mu-type opioid receptor [5] worked out at 2.92 nM; in [12], 15.8 nM. In addition, the half-life in data set [7] amounted to 1.43 h. Further, the Ratio Ki in data set [9] was determined as 226000. Also, the inhibition result is “tde” in the data set on Mus musculus [10], “Dose-dependent effect” with Mus musculus [14] and “Dose-dependent effect” on Mu-type opioid receptor [15]. For the same compound, the Activity result on Mu-type opioid receptor [11] is “Dose-dependent effect”. In addition, the median effective dose (ED50) in the data set with Mus musculus [14] was found to be 0.00142 µmol/kg. Further, the EC50 at Mu-type opioid receptor [15] is 0.0334 nM.
